Screening data as filed in PubChem.
B2AR ag = agonists of human beta-2 adrenergic receptor inducing internalization; 340,000 compounds, 0.43% hits; response, % (no concentration beside the values); Am2.2-beta2AR cells, FAP receptor internalization, flow cytometry; P07550;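 active = response above a set limit, near 3 SD of response in nonfluorescent compounds, cut at about 42% in these data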
Target sequence (P07550 whole entry, looked up): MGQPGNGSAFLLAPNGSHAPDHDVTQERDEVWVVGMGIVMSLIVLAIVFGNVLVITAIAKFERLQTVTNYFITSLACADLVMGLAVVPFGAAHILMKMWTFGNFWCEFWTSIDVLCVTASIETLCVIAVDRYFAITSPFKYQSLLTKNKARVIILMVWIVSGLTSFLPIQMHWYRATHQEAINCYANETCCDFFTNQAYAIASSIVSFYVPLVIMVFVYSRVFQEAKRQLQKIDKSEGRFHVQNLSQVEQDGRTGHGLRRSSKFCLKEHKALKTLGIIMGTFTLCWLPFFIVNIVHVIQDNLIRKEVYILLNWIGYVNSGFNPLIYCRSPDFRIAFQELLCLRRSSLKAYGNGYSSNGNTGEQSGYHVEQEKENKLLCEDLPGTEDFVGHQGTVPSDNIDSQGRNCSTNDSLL
UPR CHOP act = apoptotic UPR (CHOP) activation; CHO-CHOP luciferase reporter, luminescence; percent of tunicamycin response over DMSO baseline; activation, % at 10 µM; AID 449763; 330,000 compounds, 0.34% hits;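 active = at 10 µM dose, activation of 40% or more, normalized to positive control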;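 also: 100% = tunicamycin at 10 µg/mL and 0% = DMSO alone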
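Test system: CHO-CHOP cells, stable luciferase reporter of PERK-eIF2a-CHOP signalling | Quantity: 500 CHO-CHOP cells per well | Buffer or medium: F12 plus 10% serum | Compound dosing: 10 µM single point, 0.5% DMSO | Schedule: 6 h compound treatment, 37 °C | Signal: Luciferase luminescence | Control set: Tunicamycin high control, DMSO low control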
CHOP inh = blocks CHOP induction under ER stress; inhibition, % at 10 µM; 220,000 compounds, 3.8% hits; CHO-K1 CHOP-promoter luciferase, tunicamycin-induced, 15-18 h;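 active = compounds that reduced the stress-induced luciferase reporter signal by more than about 70% of percent inhibition, limit read from the data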;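 also: 0% = tunicamycin plus vehicle and 100% = wells without tunicamycin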
Dynein transport = dynein cargo transport inhibition; 3617.4 mouse cells, GR-EGFP nuclear translocation imaging; test concentration mostly 20 µM; stimulated with dexamethasone, 1 µM; active compounds read low; z-score, hits read low; 220,000 compounds, 0.47% hits;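 active = plate z-score of nuclear minus cytoplasmic receptor signal below a set negative limit, without overly bright fluorescence or cell loss, cut at about -3.5 in these data, passing the limit was not always enough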;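 also: z-score of nuclear minus cytoplasmic ring GR-EGFP intensity difference per well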
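Buffer or medium: tet-free medium with charcoal-stripped serum / Also added: dexamethasone agonist, 1.0 µM final, for 30 min / Timing: induction 48 h, compound 1 h, agonist 30 min / Measured by: high-content fluorescence imaging after fixation / Read-out: nuclear-to-cytoplasmic GR-EGFP distribution per well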
XBP1 UPR activ = activators of adaptive arm of unfolded protein response (XBP1). activation, % at 20 µM. CHO-XBP1 luciferase reporter, IRE1-XBP1 UPR activation, luminescence; percent of tunicamycin response, DMSO as zero. 330,000 compounds, 0.33% hits;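 active = versus positive control, 20 µM dose yields 30% or more activation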;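 also: 100% = tunicamycin at 10 µg/mL and 0% = DMSO only wells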
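Assay system: IRE1-XBP1 luciferase reporter CHO line. Input: 1000 cells/well. Buffer or medium: F12 with 10% serum. Doses: 20 µM, 1% DMSO. Times: overnight seeding at 37 °C, 6 h compound treatment at 37 °C. Technique: Steady-Glo luciferase glow luminescence, 10 min after reagent addition.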
p-CIP stab down = lowers stability of the mouse p/CIP coactivator protein; Q05BA5; F442A p/CIP-EGFP cells, EGFP fluorescence, 16 h; decrease of EGFP signal, % at 10 µM; 290,000 compounds, 0.01% hits; AID 1984;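 active = EGFP signal decrease of at least 30% at 10 µM or well 3 SD below plate mean, unless failing retest; inactive = the rest, including hits failing retest or dose response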
Numbers without * were called inactive; . = no result shown. Shown is part of a subset that was picked to be rich in hits.

SMILES	B2AR ag	UPR CHOP act	CHOP inh	Dynein transport	XBP1 UPR activ	p-CIP stab down
CC(NC(=O)C(c1ccccc1)c1ccccc1)C(=O)N1CCCCC1 (stereo unspecified)	6.9	-1.3	-1.9	2.55	-0.4	5.7
CC1(C)Cc2cccc(OCC(=O)N3CCN(S(=O)(=O)c4ccc(F)cc4)CC3)c2O1	6.8	-2.3	11.1	1.78	-2.9	-10.2
CCOC(=O)c1ccccc1NC(=O)c1c(F)c(F)c(F)c(F)c1F	14.1	-0.6	73.3*	-2.15	1.9	-3.6
O=C1CC(c2ccco2)Cc2nc(Nc3nc(-c4ccccc4)c4ccccc4n3)ncc21 (stereo unspecified)	-9.8	1.6	92.8*	-0.807	-4.9	-5.7
Cc1noc(C)c1C(=O)NCc1ccccc1Br	-1.8	-1.7	-2.9	-0.735	-1.0	-11.3
CCN(CC)CC(C)(C)C(=O)/C=C/c1ccc(/C=C/C(=O)C(C)(C)CN(CC)CC)cc1	45.5*	.	.	.	.	.
O=c1c(/C=C(\O)c2ccccc2)nc2ccccc2n1-c1ccccc1	.	3.1	-31.7	0.227	11.3	-42.2
O=C(c1ccco1)N1CCN(c2nc(C3CC3)nc3c2nnn3Cc2ccccc2Cl)CC1	-0.1	-0.2	22.6	0.112	1.2	-10.0
NC(=O)CC(NC(=O)Cc1cccc2ccccc12)c1ccc(N2CCN(c3ccc(F)cc3)CC2)c([N+](=O)[O-])c1 (stereo unspecified)	13.7	-1.2	94.3*	0.957	-2.0	-8.7
NC(=O)CC(NC(=O)Cc1ccc(Br)cc1)c1ccc(N2CCC(Cc3ccccc3)CC2)c([N+](=O)[O-])c1 (stereo unspecified)	8.6	-1.7	95.9*	-0.007	-0.5	-8.7
CCN(CC)c1nc(Nc2ccc(Cl)cc2)nc(OCC#N)n1	-1.0	-1.4	92.9*	0.327	4.5	-9.5
CCc1cc2cc(C)cc(C)c2nc1SCC(=O)N1CCCC1	5.6	-0.6	87.2*	1.18	-0.1	-10.8
O=C(N/N=C\c1cc(Br)cs1)C1COc2ccccc2O1 (stereo unspecified)	-2.0	1.2	79.9*	0.00867	-1.4	-8.7
Cc1ccc(S(=O)(=O)c2c(C)nn(C(C)(C)C)c2OC(=O)CC(C)C)cc1	10.7	-0.6	80.4*	-1.21	-1.5	-4.2
Cc1ccc2cc(CCNS(=O)(=O)c3ccc(F)cc3)c(=O)[nH]c2c1C	43.1*	-0.4	21.0	-0.0301	-3.9	-11.6
CCC(=O)Oc1ccc(C(=O)Nc2ccc3c(c2)C(=O)N(C2CCCCC2)C3=O)cc1	2.5	0.7	70.7*	0.621	5.8	-8.3
S=C(NCCSCc1c(Cl)cccc1Cl)Nc1ccccc1	-1.3	2.5	32.3	-0.0914	-2.1	-15.9
O=C(NCc1ccccn1)Nc1cc(Cl)cc(Cl)c1	-0.1	-1.2	.	.	-4.4	-27.2
CCN(CC)CCNC(=O)c1ccc(NC(=O)c2cn(-c3ccccc3)nc2-c2cccs2)cc1	20.3	4.8	66.6	-7.29*	7.1	-10.1
CCOC(=O)c1c(N)sc2c(OCC)c(Br)ccc12	-16.7	2.0	85.4*	0.193	1.6	3.7
CCc1ccc(-c2nnn(CCC#N)n2)cc1	0.0	2.3	0.1	0.0487	0.3	-18.3
CCOC(=O)c1cnc2ccc(OCC)cc2c1N1CCN(c2ccccc2OC)CC1	11.2	1.5	87.8*	-1.26	0.2	-19.4
COc1ccc2nc(NC(=O)C3CCN(S(=O)(=O)c4cccs4)CC3)sc2c1	9.5	2.5	40.9	1.8	-3.2	11.4
CCc1nnc(NC(=O)c2ccc(S(=O)(=O)N3CCc4ccccc4C3)cc2)s1	0.2	1.2	82.3*	-0.0428	1.1	15.3
CC(C)N1C(=O)S/C(=C/c2ccc(Sc3nc4ccccc4[nH]3)o2)C1=O	-18.0	7.1	70.1*	-0.875	-0.6	-3.0
SMILES	B2AR ag	UPR CHOP act	CHOP inh	Dynein transport	XBP1 UPR activ	p-CIP stab down
Cc1ccc(Cl)cc1N1CCN(Cc2nnnn2Cc2ccco2)CC1	-6.5	.	72.4*	0.305	.	1.3
Cc1ccccc1NC(=O)/C=C/c1cccs1	2.8	3.4	5.8	0.754	2.0	-0.4
Cc1ccc(NC2=C/C(=N/S(=O)(=O)c3cccs3)c3ccccc3C2=O)cc1C	5.1	.	-70.5	0.281	.	7.6
CCOC(=O)c1c(NC(=O)CSc2n[nH]c(-c3ccco3)n2)sc(C)c1C	-4.1	-1.3	32.7	0.0873	2.4	7.3
CC(=O)c1ccc(N/N=C(/C(N)=O)C2=NC(C)(C)Cc3ccccc32)cc1	10.2	0.0	19.5	0.112	1.2	7.0
COc1ccc2nc(C(F)(F)C(F)(F)F)c(C#N)c(N)c2c1	3.3	1.0	81.2*	-0.647	-2.4	-0.8
OC(COc1ccc2ccccc2c1Br)Cn1cnc(-c2ccccc2)c1 (stereo unspecified)	5.5	-1.7	75.8*	-0.838	-2.7	-9.9
CCN(CC)S(=O)(=O)c1ccc(N2CCOCC2)c(NC(=O)C23CC4CC(CC(Cl)(C4)C2)C3)c1	10.5	-1.8	22.1	-0.913	1.0	-28.9
CC(=O)/C=C\c1ccccc1OC(=O)c1cc2ccccc2oc1=O	-3.2	2.1	.	.	-3.9	2.8
Cn1c(NCc2ccco2)nc2c1c(=O)n(Cc1ccc(Cl)cc1)c(=O)n2C	0.9	-2.2	79.3*	-0.342	4.3	36.8
Cc1cccc(NC(=O)Cn2c(O)c(N=NC(N)=S)c3ccccc32)c1	2.1	2.5	94.2*	0.998	-1.6	-0.4
CC1Cc2ccccc2N1c1ncnc2c1nnn2Cc1ccccc1 (stereo unspecified)	4.8	-1.4	73.0*	1.12	-0.7	-3.7
CC(=O)c1ccc(NC(=O)C(C)N2CCN(C/C=C/c3ccccc3)CC2)cc1 (stereo unspecified)	-10.6	-0.4	-11.5	0.585	-1.4	5.6
CC(C(=O)Nc1ccc(C(=O)O)cc1)N1C(=O)c2ccccc2C1=O (stereo unspecified)	-3.3	-2.2	-39.3	-1.32	4.2	-3.5
NC(=O)c1c(/N=C/c2cccs2)sc2c1CCCC2	-7.1	7.0	12.1	-1.36	5.0	-43.4
O=C(NCc1csc2ccccc12)Nc1cc(Cl)cc(Cl)c1	-2.8	1.5	86.3*	-0.32	1.3	5.2
CC(Nc1ccc(Br)cn1)c1cc(Cl)ccc1O (stereo unspecified)	14.1	.	77.0*	-2.04	.	4.0
c1ccc(-c2nnc(SCc3nc4ccccc4[nH]3)n2Cc2ccco2)nc1	-8.7	-1.0	-7.8	0.0493	0.5	4.0
CCCCCC(O)(CCCCC)C(=O)NNc1ccccc1	4.6	-0.8	91.2*	1.49	-6.0	-3.5
CC(C)CC(C(=O)NC1CCCC1)N(Cc1ccc2c(c1)OCO2)C(=O)c1snc(C(N)=O)c1N (stereo unspecified)	4.6	0.5	80.8*	0.178	-2.4	-6.4
CCOc1ccc2ccccc2c1/C=N/NC(=O)CC1(C)OCCCO1	-6.8	0.1	47.1	-1.38	-2.3	-16.3
Cc1nn2cc(-c3ncc(C(F)(F)F)cc3Cl)cnc2c1Br	11.5	-0.6	74.1*	-0.0898	-4.7	-5.4
